Source: ChEMBL document CHEMBL1275434, “In vitro evaluation of CBR-2092, a novel rifamycin-quinolone hybrid antibiotic: studies of the mode of action in Staphylococcus aureus” (Antimicrob Agents Chemother, 2008)
In brackets after ≈: the same amount, converted by molar mass. Activity calls are given as the source filed them. The rule behind the calls is not given here.

What was measured:
[1] = test system: Staphylococcus aureus; test: Antimicrobial activity against Staphylococcus aureus CB1882 harboring rpoB R484H mutant gene, L520 deficient gyrA gene and R236 duplicated parC gene by broth microdilution method; type: functional
In short: (§1)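 CLSI broth microdilution MIC in MHII broth with 0.002% (vol/vol) polysorbate 80. Isolates came from daily stepwise broth passage at sub-MIC drug (MHII without polysorbate 80, 10^6 CFU/ml inoculum, 20–24 h shaking at 37°C), were purified drug-free, and were sequenced at target loci.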

[2] = test system: Staphylococcus aureus; test: Inhibition of protein synthesis in quinolone-resistant Staphylococcus aureus CB814 harboring gyrA S84L and parC S80F mutant genes assessed as decrease in L-[3,4,5-3H]leucine incorporation at 0.5 ug/ml; type: functional, organism-based
In short: (§2)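 Time-course radiolabel incorporation in S. aureus cultures with test agent. Precursors: [methyl-3H]thymidine (DNA), [5,6-3H]uridine (RNA), L-[3,4,5-3H]leucine (protein), [2,3-3H]D-alanine (cell wall). At each time point, incorporation with agent is expressed relative to the DMSO-treated control culture as percent incorporation. Time-zero incorporation is set to 100%.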

[3] = test system: Staphylococcus aureus; test: Antimicrobial activity against Staphylococcus aureus CB1887 harboring rpoB R484H, L520 deficient gyrA, […], R236 duplicated parC and parC H103Y mutant genes selected after ABT-719 exposure for 20 days by broth microdilution method; type: functional; conditions: CB1887, 480 h
In short: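 CLSI broth microdilution MIC in MHII with 0.002% polysorbate 80 against strains from 20–21 days of stepwise passage of rifamycin- and/or quinolone-resistant parents; CBR-2092 passages used MHII with 0.002% polysorbate 80.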

[4] = test system: Staphylococcus aureus; test: Antimicrobial activity against Staphylococcus aureus CB1522 harboring by broth microdilution method; type: functional
[5] = test system: Staphylococcus aureus; test: Antimicrobial activity against Staphylococcus aureus CB1871 harboring rpoB H481Y mutant gene by broth microdilution method
[6] = test system: Staphylococcus aureus; test: Inhibition of protein synthesis in Staphylococcus aureus CB190 assessed as decrease in L-[3,4,5-3H]leucine incorporation at 0.5 ug/ml; type: functional, organism-based
[7] = test system: Staphylococcus aureus; test: Antimicrobial activity against wild-type Staphylococcus aureus CB190 by broth microdilution method; type: functional
In short: (§3)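 CLSI broth microdilution MIC in cation-adjusted Mueller-Hinton (MHII) broth supplemented with 0.002% (vol/vol) polysorbate 80, included to limit compound loss to plastic surfaces.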

[8] = test system: Staphylococcus aureus; test: Antimicrobial activity against rifampin-sensitive Staphylococcus aureus CB190 by broth microdilution method; type: functional; in short: as §3
[9] = test system: Staphylococcus aureus; test: Inhibition of RNA synthesis in rifamycin-resistant Staphylococcus aureus CB370 harboring rpoB H481Y mutant gene assessed as decrease in [5,6-3H]uridine incorporation at 0.5 ug/ml; type: functional, organism-based
In short: (§4)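 Macromolecular synthesis time course in S. aureus, measuring incorporation of [methyl-3H]thymidine (DNA), [5,6-3H]uridine (RNA) or [2,3-3H]D-alanine (cell wall). At each time point, incorporation is expressed as percent of the DMSO-treated control culture. Incorporation at time zero is set to 100%.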

[10] = test system: Staphylococcus aureus; test: Antimicrobial activity against Staphylococcus aureus CB1880 harboring rpoB R484H mutant gene; type: functional
[11] = test system: Staphylococcus aureus; test: Antimicrobial activity against Staphylococcus aureus CB1880 harboring rpoB R484H mutant gene by agar dilution method; type: functional
In short: (§5)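 CLSI agar dilution MIC on MHII base medium against stepwise-passage isolates; passage was in MHII broth without polysorbate 80, daily at 37°C.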

[12] = test system: Staphylococcus aureus; test: Antimicrobial activity against Staphylococcus aureus CB1884 harboring rpoB R484H mutant gene, L520 deficient gyrA gene, gyrA S84L mutant gene, R236 duplicated par C gene and parC H103Y mutant gene; type: functional
[13] = test system: Staphylococcus aureus; test: Inhibition of RNA synthesis in quinolone-resistant Staphylococcus aureus CB814 harboring gyrA S84L and parC S80F mutant genes assessed as decrease in [5,6-3H]uridine incorporation at 0.5 ug/ml; type: functional, organism-based; in short: as §4
[14] = test system: Staphylococcus aureus; test: Antimicrobial activity against Staphylococcus aureus CB1887 harboring rpoB R484H, L520 deficient gyrA, […], R236 duplicated parC and parC H103Y mutant genes selected after ABT-719 exposure for 20 days by agar dilution method; type: functional; conditions: CB1887, 480 h
[15] = test system: Staphylococcus aureus; test: Antimicrobial activity against Staphylococcus aureus CB1333 harboring rpoB H481Y, parC S80F and parE L517F mutant genes selected after 0.8 ug/ml drug exposure by broth microdilution method; type: functional
[16] = test system: Staphylococcus aureus; test: Antimicrobial activity against rifampin-sensitive Staphylococcus aureus CB190 harboring rpoB D471G mutant gene by broth microdilution method; type: functional; in short: as §3
[17] = test system: Staphylococcus aureus; test: Antimicrobial activity against Staphylococcus aureus CB1884 harboring rpoB R484H mutant gene, L520 deficient gyrA gene, gyrA S84L mutant gene, R236 duplicated par C gene and parC H103Y mutant gene by agar dilution method; type: functional; in short: as §5
[18] = test system: Staphylococcus aureus; test: Antimicrobial activity against rifampin-sensitive Staphylococcus aureus CB190 harboring rpoB H481N mutant gene by broth microdilution method; type: functional; in short: as §3
[19] = test system: Staphylococcus aureus; test: Antimicrobial activity against wild-type Staphylococcus aureus CB190 by agar dilution method; type: functional
In short: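 CLSI agar dilution MIC with cation-adjusted Mueller-Hinton (MHII) agar as the base medium.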

[20] = test system: Staphylococcus aureus; test: Antimicrobial activity against Staphylococcus aureus CB1884 by broth microdilution method; type: functional; in short: as §1
[21] = test system: Staphylococcus aureus; test: Antimicrobial activity against Staphylococcus aureus CB1880 harboring rpoB R484H mutant gene by broth microdilution method; type: functional; in short: as §1
[22] = test system: Staphylococcus aureus; test: Antimicrobial activity against Staphylococcus aureus CB1875 harboring gyrA […], parC R298K mutant genes and LNVIKEE461 inserted parC gene by broth microdilution method; type: functional; in short: as §1
[23] = test system: Staphylococcus aureus; test: Antimicrobial activity against Staphylococcus aureus CB1417 harboring rpoB H481Y and gyrA G532V mutant genes selected after 0.1 ug/ml drug exposure by broth microdilution method
[24] = test system: Staphylococcus aureus; test: Antimicrobial activity against Staphylococcus aureus CB815 harboring rpoB H481Y, gyrA S84L and parC S80F mutant genes by broth microdilution method
[25] = test system: Staphylococcus aureus; test: Antimicrobial activity against Staphylococcus aureus CB1947 harboring rpoB H481Y, gyrA S84L, E697 deficient gyrA, parC G167V mutant genes selected after CBR-2092 exposure for 20 days by broth microdilution method; conditions: CB1947, 480 h
[26] = test system: Staphylococcus aureus; test: Antimicrobial activity against Staphylococcus aureus CB1420 harboring rpoB H481Y and gyrA G584V mutant genes selected after 0.1 ug/ml drug exposure by broth microdilution method
[27] = test system: Staphylococcus aureus; test: Inhibition of protein synthesis in rifamycin-resistant Staphylococcus aureus CB370 harboring rpoB H481Y mutant gene assessed as decrease in L-[3,4,5-3H]leucine incorporation at 0.5 ug/ml; type: functional, organism-based; in short: as §2
[28] = test system: Staphylococcus aureus; test: Antimicrobial activity against rifampin-sensitive Staphylococcus aureus CB190 harboring rpoB H481Y mutant gene by broth microdilution method; type: functional; in short: as §3
[29] = test system: Staphylococcus aureus; test: Activity at Staphylococcus aureus wild-type DNA topoisomerase 4 subunit ParC
In short: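 Recombinant S. aureus topoisomerase IV (wild-type ParC with ParE; specific activity 25 to 30 U per μg). Stopped with SDS/proteinase K. Linear DNA quantified on gel; CC50 is the mean of two or more assays.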

For `CO[C@H]1/C=C/O[C@@]2(C)Oc3c(C)c(O)c4c(O)c(c(/C=N/N5CCC(N(C)C6([C@@H]7CCN(c8c(F)cn9c(=O)c(C(=O)O)cc(C%10CC%10)c9c8C)C7)CC6)CC5)c(O)c4c3C2=O)NC(=O)/C(C)=C\C=C\[C@H](C)[C@H](O)[C@@H](C)[C@@H](O)[C@@H](C)[C@H](OC(C)=O)[C@@H]1C`, the MIC [1] was 1 µg/mL (≈ 0.83 µM), the Activity [2] was “Active” and the MIC [3] was greater than 250 µg/mL. For the same molecule, the MIC [4] was 0.25 µg/mL (≈ 0.207 µM), the MIC [5] was 0.12 µg/mL (≈ 0.0996 µM) and the Activity [6] was “Active”. The MIC [7] was 0.015 µg/mL (≈ 0.0124 µM), the MIC [8] was 0.015 µg/mL (≈ 0.0124 µM) and the Activity [9] was “Active”. For the same molecule, the Time [10] was 43 min, the MIC [11] was 0.032 µg/mL (≈ 0.0265 µM) and the Time [12] was 65 min. For the same molecule, the Activity [13] was “Active”, the MIC [14] was greater than 8 µg/mL and the MIC [15] was 16 µg/mL (≈ 13.3 µM). For the same molecule, the MIC [16] was 0.25 µg/mL (≈ 0.207 µM), the MIC [17] was 4 µg/mL (≈ 3.32 µM) and the MIC [18] was 0.25 µg/mL (≈ 0.207 µM). It also gave an MIC [19] of 0.008 µg/mL (≈ 0.00664 µM), an MIC [20] of 64 µg/mL (≈ 53.1 µM) and an MIC [21] of 0.12 µg/mL (≈ 0.0996 µM). The MIC [22] was 0.008 µg/mL (≈ 0.00664 µM), the MIC [23] was 0.5 µg/mL (≈ 0.415 µM) and the MIC [24] was 2 µg/mL (≈ 1.66 µM). For the same molecule, the MIC [25] was 4 µg/mL (≈ 3.32 µM), the MIC [26] was 0.5 µg/mL (≈ 0.415 µM) and the Activity [27] was “Active”. For the same molecule, the MIC [28] was 0.12 µg/mL (≈ 0.0996 µM) and the CC50 [29] was 1700 nM.
